Assay results: ChEMBL document CHEMBL1139323, “Radiosynthesis, in vitro and in vivo evaluation of 123I-labeled anandamide analogues for mapping brain FAAH” (Bioorg Med Chem, 2009); call rule not given here

What was measured:
[1] = Drug uptake in NMRI mouse large intestine at 4 to 5 uCi, iv after 10 mins post injection; format: ADME, organism-based; conditions: in vivo
Summary of the method: (§1)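 Adult male NMRI mice (20–25 g) given 4–5 µCi of 123I-tracer iv via tail vein in ethanol/saline (8:92). Killed by cervical dislocation under isoflurane at set times, n = 3 per time point. Organs removed and weighed, radioactivity gamma-counted. Uptake expressed as %ID/g tissue ± SD.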

[2] = system: Stomach; assay: Drug uptake in NMRI mouse stomach at 4 to 5 uCi, iv after 1 hr post injection; format: ADME, organism-based; conditions: in vivo; summary of the method: as §1
[3] = Drug uptake in NMRI mouse small intestine at 4 to 5 uCi, iv after 10 mins post injection; format: ADME, organism-based; conditions: in vivo; summary of the method: as §1
[4] = system: Stomach; assay: Drug uptake in NMRI mouse stomach at 4 to 5 uCi, iv after 1 min post injection; format: ADME, organism-based; conditions: in vivo; summary of the method: as §1
[5] = system: Brain; assay: Stability in NMRI mouse brain at 3 uCi; format: ADME, tissue-based
Summary of the method: (§2)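 Brain and EDTA plasma from three male NMRI mice, kept on ice, spiked ex vivo with 3 µCi 123I-tracer. Extracted with acetonitrile and centrifuged; supernatant and pellet gamma-counted for extraction efficiency. Supernatant analysed by radio-TLC (silica, hexane/ethyl acetate 4:6) and C18 HPLC (acetonitrile/water/formic acid 80:20:0.1), fractions gamma-counted.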

[6] = system: Brain; assay: Drug uptake in NMRI mouse brain at 4 to 5 uCi, iv after 3 mins post injection; format: ADME, organism-based; conditions: in vivo, 0.05 h
Summary of the method: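 Adult male NMRI mice (20–25 g) given 4–5 µCi radiotracer iv via tail vein in 200 µl ethanol/saline (8:92). Killed by cervical dislocation under isoflurane at set times after injection, n = 3 per time point. Brain removed and weighed, radioactivity gamma-counted. Uptake given as %ID/g tissue ± SD.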

[7] = system: Plasma; assay: Stability in NMRI mouse plasma at 3 uCi; format: ADME, cell-free; summary of the method: as §2
[8] = biological target: T1, Fatty-acid amide hydrolase 1 (Rattus norvegicus, UniProt P97612); assay: Inhibition of rat recombinant FAAH assessed as [3H]AEA hydrolysis preincubated 15 mins before [3H]AEA substrate addition
T1 sequence (P97612 whole entry): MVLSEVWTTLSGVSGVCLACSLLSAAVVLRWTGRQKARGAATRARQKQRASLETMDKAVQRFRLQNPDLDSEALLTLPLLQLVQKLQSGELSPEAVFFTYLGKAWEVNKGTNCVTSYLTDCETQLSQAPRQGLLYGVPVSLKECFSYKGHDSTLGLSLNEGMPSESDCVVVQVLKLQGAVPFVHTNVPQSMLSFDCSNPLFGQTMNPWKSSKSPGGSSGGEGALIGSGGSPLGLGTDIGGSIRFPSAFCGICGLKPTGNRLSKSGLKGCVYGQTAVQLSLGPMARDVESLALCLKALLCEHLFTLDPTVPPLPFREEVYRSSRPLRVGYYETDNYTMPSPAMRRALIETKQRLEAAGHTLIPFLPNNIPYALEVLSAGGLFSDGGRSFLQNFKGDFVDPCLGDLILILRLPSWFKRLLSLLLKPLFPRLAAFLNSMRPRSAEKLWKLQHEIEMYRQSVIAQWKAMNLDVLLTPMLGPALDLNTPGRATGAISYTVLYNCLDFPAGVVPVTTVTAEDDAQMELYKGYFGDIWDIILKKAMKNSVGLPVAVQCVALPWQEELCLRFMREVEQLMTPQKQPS
Summary of the method: (§3)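 Recombinant MBP-rat FAAH (1.2 µg/assay) in 10 mM Tris-HCl pH 7.6, 1 mM EDTA. Compound used at levels giving 20%, 50% and 80% inhibition and preincubated with enzyme for 15, 30 or 60 min. 2 µM [3H]-AEA then added, 10 min at 37 °C. Aqueous [3H]-ethanolamine counted by scintillation; IC50 by sigmoidal variable-slope fit.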

[9] = biological target: T1, Fatty-acid amide hydrolase 1; assay: Inhibition of rat recombinant FAAH assessed as [3H]AEA hydrolysis preincubated 30 mins before [3H]AEA substrate addition; summary of the method: as §3
[10] = species on record: Mus musculus; assay: Stability in NMRI mouse by HPLC; format: ADME, organism-based; conditions: in vivo
Summary of the method: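 Three male mice injected with about 200 µCi 123I-tracer in ethanol/saline (8:92) and killed at 3 min. Plasma and brain extracted with acetonitrile and centrifuged. Supernatant run on C18 HPLC (acetonitrile/water/formic acid 80:20:0.1, 6 ml/min); 0.5-min fractions gamma-counted, plus radio-TLC.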

[11] = biological target: T1, Fatty-acid amide hydrolase 1; assay: Inhibition of rat recombinant FAAH assessed as [3H]AEA hydrolysis preincubated before [3H]AEA substrate addition; summary of the method: as §3
[12] = biological target: T1, Fatty-acid amide hydrolase 1; assay: Inhibition of rat recombinant FAAH assessed as [3H]AEA hydrolysis
Summary of the method: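 Recombinant rat FAAH fused to maltose binding protein, 1.2 µg per assay, in 10 mM Tris-HCl pH 7.6 with 1 mM EDTA. Test compound at ten concentrations (5 µM–1.5 nM), no preincubation. [3H]-AEA added at 2 µM final, 10 min at 37 °C. Stopped with chloroform/methanol; [3H]-ethanolamine in aqueous phase counted by scintillation. Three experiments; sigmoidal variable-slope fit of % control.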

[13] = biological target: T1, Fatty-acid amide hydrolase 1; assay: Inhibition of rat recombinant FAAH assessed as [3H]AEA hydrolysis preincubated 60 mins before [3H]AEA substrate addition; summary of the method: as §3
[14] = system: Brain; assay: Drug uptake in NMRI mouse brain at 4 to 5 uCi, iv after 10 mins post injection; format: ADME, organism-based; conditions: in vivo; summary of the method: as §1

| Drug uptake [6] | SMILES | Drug uptake [1] | Drug uptake [2] | Drug uptake [3] | Drug uptake [4] | Stability [5] | Stability [7] | IC50 [8] | IC50 [9] | Activity [10] | IC50 [11] | IC50 ([12]; read-out: IC50) | IC50 [13] | Drug uptake [14] | IC50 ([12]; read-out: pIC50 (converted)) |
| --- | --- | --- | --- | --- | --- | --- | --- | --- | --- | --- | --- | --- | --- | --- | --- |
| 1.23 % ID/g | CCCCC/C=C\C/C=C\CCCCCCCC(=O)NCC[123I] | 1.33 % ID/g | 24.57 % ID/g | 1.84 % ID/g | 2.58 % ID/g | 94% | 94% |  |  |  |  |  |  |  |  |
|  | CCCCC/C=C\C/C=C\CCCCCCCC(=O)NCCI |  |  |  |  |  |  | 6.66 µM | 7.64 µM | Active | 6.2 µM | 5.78 µM | 7.33 µM |  |  |
|  | CCCCC/C=C\C/C=C\C/C=C\C/C=C\CCCC(=O)NCC[123I] | 1.04 % ID/g | 17.74 % ID/g | 1.46 % ID/g | 3.1 % ID/g | 89% | 92% |  |  |  |  |  |  | 0.579 % ID/g |  |
|  | CCCCC/C=C\C/C=C\C/C=C\C/C=C\CCCC(=O)NCCI |  |  |  |  |  |  | 7.93 µM | 9.89 µM | Active | 4.31 µM | 3.14 µM | 10.1 µM |  |  |
|  | CCCCC/C=C\C/C=C\CCCCCCCC(=O)NCCO [LINOLEOYLETHANOLAMIDE] |  |  |  |  |  |  |  |  |  |  | 7.58 µM |  |  | 7.59 µM |
